Measured values reported in the EternaBench riboswitch data.

System: MS2 coat protein
Test: apparent Kd, MS2 coat protein; higher = weaker binding; RNA-MaP array; FMN 200 µM where present
Procedure, shortened: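 The apparent Kd is reported as the median of filtered per-cluster binding-curve fits. To get these curves, designs transcribed by stalled E. coli RNA polymerase on Illumina sequencing-chip clusters were titrated with SNAP-549-labelled MS2 coat protein from 0.7 or 1.5 nM, doubling to 3 µM. Titrations were run without and then with constant ligand in 100 mM Tris-HCl pH 7.5, 80 mM KCl, 4 mM MgCl2, BSA, DTT, yeast tRNA and Tween-20, and green signal was normalised to red-channel RNA signal and control-cluster median Fmax.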

[1] = designed as: OFF switch for flavin mononucleotide, no ligand
[2] = ligand present: flavin mononucleotide, designed as: OFF switch for flavin mononucleotide
[3] = designed as: ON switch for flavin mononucleotide, no ligand
[4] = ligand present: flavin mononucleotide, designed as: ON switch for flavin mononucleotide

Sequence	apparent Kd [1] [nM]	apparent Kd [2] [nM]	apparent Kd [3] [nM]	apparent Kd [4] [nM]
GCACGGUUGGUAGGAUAUCAUUGCGAUUAGCUAUGAGAAGGACCACAUGAGGAUCACCCAUGUCCUCUAAUUAGCCUGCCGUGC	152	355		
GCACUGGAUGUAGGAUAUCAGGACGAUAAGUCCUGAGAAGGACAUGAGGAUCACCCAUGUAAAAACUUCCCAGUGCAUAAUAUA	15.4	18		
GCACUGGAUGUAGGAUAUCAGGACGAUAAGUCCUGAGAAGGACAUGAGGAUCACCCAUGUAAAACCUCCCAGUGCUAUAAUAUA	17.1	19.7		
GCACUGGAUGUAGGAUAUCAGGACGAUAAGUCCUGAGAAGGACAUGAGGAUCACCCAUGUAAACUCUAACCAGUGCAUAAUAUA	14	20.4		
GCACUUAGAGAGGUACCGUUACGAACAUGAGGAUCACCCAUGUAGGAUAUGCUAAUAGUAUUGAAGCAGAAGGACACUAAGUGC	7.21	30.4		
GCAGCAAUUUAAAACAUGAGGAUCACCCAUGUCGAGAGAUAUGAGGAUAUGCAUCGGAUGAAGAUGCAGAAGGCAUUGUGCUGC			24.8	7.68
GCAGCGUAUGUAGGAUAUCGGUCAGUUUCUGAUCGAGAAGGACAUGAGGAUCACCCAUGUAAAAUACCGACUUUGUCGGGCUGC	6.43	8.11		
GCAGCUAUUAUUAUACAUGAGGAUCACCCAUGUUACAUGUGUAAGGAUAUUGAUGUUUAUAUAAUCAAGAAGGUACGAAGCUGC			11.6	7.15
GCAGCUUAUGCAGGAUAUCAGCACGUGUAGUGCUGAGAAGGGCACAUGAGGAUCACCCAUGUGAUCAAUUAAUAUAAAUGCUGC	12.8	48.5		
GCAGGAUAAGUGAGGAUAUACCUCUGGAUACAGAGGUAGAAGGCACAUGAGGAUCACCCAUGUCUAUAACCUGC	15.5	22.4		
GCAGGAUAAGUGAGGAUAUACCUCUGGAUACAGAGGUAGAAGGUACAUGAGGAUCACCCAUGUCUAUAACCUGC	14.6	16.1		
GCAGGGUAUGAGAAGGCAUAAUUUAUCUUACCACAUGUUUACAUGAGGAUCACCCAUGUUUCCUAUGAGGAUAUCAUACCGUGC	12.4	9.98		
GCAGUAUCAGGAUAUACAUGAGGAUCACCCAUGUGACUCCAUAGGAAGCUAUGUGGAUGUAGAAGGGAUCACUG	54.6	183		
GCAUACAUUCGAGGAUAUCGGUGAACAAAUUAACGAGAAGGCGAUAUAAUUUUUAAACUUAUAGACAUGAGGAUCACCCAUGUA			23.7	20.6
GCAUACAUUCGAGGAUAUCGGUGAACAAAUUAACGAGAAGGCGAUAUAAUUUUUAAACUUAUUGACAUGAGGAUCACCCAUGUA			23.2	20.8
GCAUAUCAGGGAGGAUAUGACAUGAGGAUCACCCAUGUAAUUAUGGCUCUGUCAGAAGGCCCAUCAUCACUAUAGUGACGAGAA	479	63.2		
GCAUCACAUGAGGAUCACCCAUGUCUUCGGAGCGGAGGAUAUGGUCACUGUAAACAGUGGCCAGAAGGCUGGAUGC				25.5
GCAUCUCUAUUAGAACCGAUACGAACAUGAGGAUCACCCAUGUAGGAUAUGCUAAAAGUUGUGUUGCAGAAGGACAUUUAAUGC	9.49	8.64		
GCAUGUAAGCAGAAGGGCAGACAUUUUGAUGCUGCAGGAUAUGCAGAAUCAUAUCCACAUGAUAACAUGAGGAUCACCCAUGUA	19.9	24.3		
GCAUGUAUAUAAGGAUAUGCAUCACUGAGAAAUUUAGUGAGGAAGAUCACAUGAGGAUCACCCAUGUAGAAGGUAUAUACGUGC	8.23	53.2		
GCAUGUUAUGUCAGGAUAUACCUAUGGAUACAUAGGUAGAAGGGACAUGAGGAUCACCCAUGUCCUAAUCAUGC	13.4	16.7		
GCAUUUGAAGGAUAUGUCUUCGGAAACAUGAGGAUCACCCAUGUAAUACUCAUAUCACGGACAGAAGGUCAGGGUC	35.1	40.9		
GCAUUUUAUGCAGGAUAUUGACUUUGGAUUAAACAAGAAGGGCAUAACAUGAGGAUCACCCAUGUUAUAUAGGUAUAUAUGUUC	7.45	9.62		
GCCAACGCAUGAGGAUAUGCUCCCGUUUCGGGAGCAGAAGGCAUGUCAUAAGACAUGAGGAUCACCCAUGUAGUCAAGAUGGCA			291	16.7
GCCAACUUAUGAGGAUAUGGCACCUUAUUGGUGCCAGAAGGCAUGUCUCUUGACAUGAGGAUCACCCAUGUAUUAUAGUUGGCA			421	158
GCCAGGAUGUGAGGAUAUGCUGAGGAUAACUCAGCAGAAGGCACAUGAGGAUCACCCAUGUAAACUUAUAAUAAAUACCCUGGC	13	28.4		
GCCAGGCAUGUAGGAUAUCCAUUGCGUCGCGUUGGAGAAGGGCAACACACAUGAGGAUCACCCAUGUGGUCACCCAUGUAGUGU	489	524		
GCCAGUUAUGUAGGAUAUGCGAGGCGAGCCUGAGCAGAAGGACAUGAGGAUCACCCAUGUAUUGCGGUUUAUGUUCAGAUCGCU	15.9	18.2		

Sequence	apparent Kd [1] [nM]	apparent Kd [2] [nM]	apparent Kd [3] [nM]	apparent Kd [4] [nM]
GCCAGUUAUGUAGGAUAUGCGAGGCGAGCCUGAGCAGAAGGACAUGAGGAUCACCCAUGUAUUGCGGUUUGAGUACUGAUCGCU	38.1	215		
GCCAGUUAUGUAGGAUAUGCGCAGCGAGCCUGAGCAGAAGGACAUGAGGAUCACCCAUGUGUUGCGGUUUGAGUACUAAUCGCU	24.3	134		
GCCAUCAUAUGAGGAUAUGACACCGAAACGGUGUCAGAAGGCAUGUCGAUAGACAUGAGGAUCACCCAUGUAUAAAUGAUGGCA			780	118
GCCAUCGCAUGAGGAUAUCGUCAGGUUUCCUGACGAGAAGGCAUGUCAUAAGACAUGAGGAUCACCCAUGUAGUUAAGAUGGCA			658	57
GCCAUCGCAUGAGGAUAUGCUCCCGUUUCGGGAGCAGAAGGCAUGCCAUAAGACAUGAGGAUCACCCAUGUAGUUAAGAUGGCA			5.71	5.75
GCCAUCGCAUGAGGAUAUGCUCCCGUUUCGGGAGCAGAAGGCAUGUCAUAAGACAUGAGGAUCACCCAUGUGGUUAAGAUGGCA			335	12.4
GCCAUCGCAUGAGGAUAUGCUCCCGUUUCGGGAGCAGAAGGCAUGUGAUAACACAUGAGGAUCACCCAUGUAGUUAAGAUGGCA			5.31	4.45
GCCAUCGCAUGAGGAUAUGGCACCGUUUCGGUGCCAGAAGGCAUGUCAAAUGACAUGAGGAUCACCCAUGUAGUUAAGGUGGCA			225	14.9
GCCAUCGCAUGAGGAUAUGGCACCGUUUCGGUGCCAGAAGGCAUGUCUCUUGACAUGAGGAUCACCCAUGUAGUUAAGAUGGCA			779	52
GCCAUCGUAUGAGGAUAUGACACCGAAACGGUGUCAGAAGGCAUGUCGAUAGACAUGAGGAUCACCCAUGUAUUAACGAUGGCA			740	94.2
GCCAUCGUAUGAGGAUAUGGCACCGAAACGGUGCCAGAAGGCAUGUCAAUAGACAUGAGGAUCACCCAUGUCUUAUCGAUGGCA			19.9	18.9
GCCCAAUCCACUUCGGGCCCAGACAGAAGGGCACACGGUCUAAGUCACAUGAGGAUCACCCAUGUGCAGGAUAUGUCUCGACUC	9.88	50.3		
GCCCGCGCUAAGGAUAUCAGGGUUAAAAUAGUAUGAGAAGGUAGCACAUGAGGAUCACCCAUGUGUCCCUUAUG	16.5	17.3		
GCCCGGGCAAACAUGAGGAUCACCCAUGUGUUAUACUUAAUAUAGGAUAUGUUUAUACUUUUUGGGCAGAAGGAUGGCCCGGGC			35.1	32.4
GCCGAAAGUGUGAGGAUAUACCUAUGGAAACAUAGGUAGAAGGCACAUGAGGAUCACCCAUGUUCCUCAUCGGC	123	623		
GCCGAUUAAGUGAGGAUAUACCUAUGGAUACAUAGGUAGAAGGUACAUGAGGAUCACCCAUGUUCCUCAACGGC	10.4	12.7		
GCCGGAGCAGGAUAUUCAAUAUCACACAUGAGGAUCACCCAUGUCCAGCGAAAGCUGGAGGGAGAAGGGCUCUGGC	70.8	20.3		
GCCGUAAGUGUGAGGAUAUACCUAUGGAAACAUAGGUAGAAGGCACAUGAGGAUCACCCAUGUUCUUAAUCGGC	134	329		
GCCGUAAGUGUGAGGAUAUACCUAUGGAUACAUAGGUAGAAGGCACAUGAGGAUCACCCAUGUCCUUAAUCGGC	247	267		
GCCUAGCUAGGAUAUACCCAGGGUUUGUUCUCUAACGACACACAUGAGGAUCACCCAUGUAGAAGGAGCCGGGA	47.2	41.4		
GCCUCAGAAUUAAUUGUGAGAAGCAGAAGGCUAUAUCUCAUGUUAAACAUGAGGAUCACCCAUGUAGAGGAUAUGCUAUUACAG	58.9	282		
GCCUCAGAAUUAAUUGUGAGAAGCAGAAGGCUAUAUCUUAUGUUAGACAUGAGGAUCACCCAUGUAGAGGAUAUGCUGUUACAG	7.84	12		
GCCUGUGAAGGAUAUACAUGAGGAUCACCCAUGUGGCGGGCAUACCCGCCGAGACCGUGUAGAAGGUCAUAGUA	67.5	57.6		
GCCUUACUGGUCAGGAUAUACAUUUGUUACUCUUUGUAGAAGGGACAUGAGGAUCACCCAUGUACAUUACAUUC	20.8	27.2		
GCGAAGAACGAGAAGGCCACUACAUGAGGAUCACCCAUGUCGUGGAGUAUUGGAGGAUAUCGUUCGGCGUCUCAUGAGGACAUA	4.95	5.22		
GCGAUAACAUGAGGAUCACCCAUGUAUGUGGCGGGCCCUACGAGAAGGCCAUGUAACAAAUACAUGGAGGAUAUCGGAUGAGUU			153	26.6
GCGAUAUUGUAAGGAUAUACUCUGUGAUGAAGAGUAGAAGGUACUUACAUGAGGAUCACCCAUGUUUAACGUGAUACUAAUCGC			541	210
